# Screening results from PubChem BioAssay.
# PP1 inh = PP1-alpha (human) inhibition in PP5 counter-screen; actives 0.9% (n = 320,000); P62136; purified PP1alpha, OMFP fluorescence; inhibition, % at 6.7 µM;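 active = inhibition above the mean inhibition of all tested compounds plus 3 SD, computed separately for each screening campaign, cut at about 15% in these data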
# Target sequence (P62136 whole entry, looked up): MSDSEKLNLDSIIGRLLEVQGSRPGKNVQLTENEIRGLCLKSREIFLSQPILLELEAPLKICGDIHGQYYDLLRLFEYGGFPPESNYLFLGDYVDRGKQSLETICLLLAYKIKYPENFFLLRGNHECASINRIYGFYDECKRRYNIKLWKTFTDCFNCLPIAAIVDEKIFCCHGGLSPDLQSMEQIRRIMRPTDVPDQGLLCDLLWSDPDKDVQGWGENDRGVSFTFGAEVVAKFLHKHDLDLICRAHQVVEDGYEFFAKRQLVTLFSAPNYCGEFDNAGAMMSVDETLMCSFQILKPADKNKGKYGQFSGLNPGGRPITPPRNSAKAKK
# PP5 inh = blocks human protein phosphatase 5 activity | P53041 | purified PP5c, OMFP substrate fluorescence | inhibition, % at 6.7 µM | actives 0.18% (n = 320,000);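 active = inhibition above the campaign's mean inhibition across all tested compounds plus 3 SD, cut at about 9.5% in these data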;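 note: 0% = DMSO only and 100% = 100 µM cantharidin control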
# EBNA-1 inhibitor = blocks EBNA-1 binding to DNA. EBNA-1 DNA binding, fluorescence polarization. inhibition, % at 14.8 µM. actives 0.34% (n = 300,000); in the data active = inhibition above about 28%
# ZTA counter = ZTA (EBV) inhibition in EBNA-1 counter-screen | inhibition, % at 11 µM | actives 0.15% (n = 320,000) | AID 2234 | ZTA-DNA binding, fluorescence polarization; in the data active = inhibition above about 33%
# core dimer inh = blocks dimerization of HCV core protein; TR-FRET GST/Flag-core106 dimerization, 1536-well; inhibition, % at 5 µM; actives 0.33% (n = 300,000);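 active = inhibition above the mean of all tested compounds plus 3 SD, set per screening campaign, cut at about 45% in these data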
#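 Assay system: tagged HCV core106 pair (GST and Flag); medium: KF-containing HEPES buffer, pH 7.45, DTT, CHAPS, BSA; also added: Eu donor and XL665 acceptor anti-tag antibodies; dosing: 5 µM single dose; timing: compound-protein-antibody incubation 4 h at 22.5 °C; signal: TR-FRET 671 and 617 nm emission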
# * marks the source's active call; other numbers are inactive results; nt = no result shown. Compounds with a hit are over-represented: about 1.7% of the library has one in this group of screens.
SMILES,PP1 inh,PP5 inh,EBNA-1 inhibitor,ZTA counter,core dimer inh
CCOC(=O)N1CCN(Cc2ccc(O)c3ncccc23)CC1,3,2,2,-9,-1
CCCCNc1ccc(C(CC(N)=O)NC(=O)Cc2ccc(Br)cc2)cc1[N+](=O)[O-] (stereo not given),6,1,7,-7,25
CCC1(CC)NC(=O)N(CC(=O)Nc2sc3c(c2C(N)=O)CCC3)C1=O,11,0,0,-7,83*
Cc1cc(-c2ccc(/C=N/n3cnnc3)o2)c(C)c([N+](=O)[O-])c1,1,3,-14,8,-2
COc1cccc(CN(C)CC(=O)Nc2ccccc2C(C)C)c1,0,-1,-2,-20,1
Cc1ccc2nsnc2c1NC(=O)c1ccc(-c2cc(Cl)ccc2Cl)o1,25*,4,13,-10,-2
CCOC(=O)C(C)Sc1nc(=O)n2ccccc2n1 (stereo not given),0,1,2,2,-2
Cc1ccc(-c2nc(-c3cccnc3)sc2CC(=O)O)cc1,1,-3,-2,1,0
COc1ccccc1NC(=O)CSc1nc2c(sc3ccccc32)c(=O)n1CCN(C)C,3,4,10,5,2
NS(=O)(=O)c1ccc2c(c1)C1C=CCC1C(C1CC=CCC1)N2 (stereo not given),11,3,-7,-10,65*
NC(=O)c1ccc(NC(=O)c2ccc3c(c2)CCN3S(=O)(=O)c2ccccc2)cc1,0,3,20,4,11
COC(=O)c1ccc(=O)c2nc3/c(=C/O)c(O)cc(=O)c3[nH]c12,49*,2,103*,5,23
Cc1cccc(NC(=O)CNC(=O)COc2cc(F)ccc2[N+](=O)[O-])c1C,-3,0,-13,-14,0
COc1ccc(-n2cccc2/C=C2\C(=N)N3N=C(C(C)C)SC3=NC2=O)cc1,6,6,8,3,24
C/C(CC(=O)Nc1ccc(OCc2ccccc2)cc1)=N\NC(=O)C(=O)Nc1ccccc1C,16*,0,-6,1,7
Cc1cc(Nc2cccc(Cl)c2)nc(NCc2ccccc2)n1,16*,7,-12,-6,-11
COc1cccc(/C=N/Nc2ncnc3c2[nH]c2ccc(C)cc23)c1OC,7,2,17,13,49*
CC(=O)c1ccc(OCCCC(=O)OCC(=O)Nc2ccc3[nH]c(=O)[nH]c3c2)cc1,1,-1,-13,1,-20
O=C(CSc1nnnn1-c1ccccc1)NC(=O)NCc1ccco1,2,3,-10,-2,60*
CCOC(=O)COc1ccc2c(=O)c(-c3ccccc3OC)coc2c1,10,-1,5,3,61*
O=c1[nH]c(CSc2nc3ccccc3o2)nc2c1cnn2-c1ccccc1,16*,1,3,-3,11
COC(=O)[C@@]12CCCCN1[C@H](c1ccc(-c3ccc(OC)cc3)c(OC)c1)[C@@H]1C(=O)N(C)C(=O)[C@@H]12,0,5,-2,-1,4
O=C(NCc1ccc(-c2nc3ccccc3s2)cc1)c1ccc(Br)o1,0,0,8,3,-7
O=C(/C=C\Nc1cccc(F)c1)c1ccc2c(c1)OCO2,-2,1,40*,9,-3
O=C(COC(=O)c1cc([N+](=O)[O-])ccc1NCc1ccccc1)NC1CCCc2ccccc21 (stereo not given),-1,1,-18,-4,59*
SMILES,PP1 inh,PP5 inh,EBNA-1 inhibitor,ZTA counter,core dimer inh
Cn1c(=O)c(C#N)c(-c2ccc(F)cc2)c2cc(C(=O)c3cc(Cl)cc(Cl)c3O)cnc21,13,4,2,7,27
CC(C)(C)c1nnc(NS(=O)(=O)c2cc(Cl)ccc2Cl)s1,0,-1,7,2,7
N#Cc1c(NC(=O)CSc2nnc(-c3ccco3)n2-c2ccccc2)sc2c1CCC2,7,1,10,21,64*
Cc1ccc([N+](=O)[O-])cc1NC(=O)C1CCCC1,-1,1,6,11,-3
S=c1[nH]ncn2c1cc1oc3ccccc3c12,4,-2,17,13,64*
CCOC(=O)C1=C(CSc2nc3c(cc2C#N)CN(C)CC3)OC(N)=C(C#N)C1c1ccc(Cl)cc1 (stereo not given),11,2,0,-1,57*
O=C1N[C@@H](Cc2cn(S(=O)(=O)c3c(F)c(F)c(F)c(F)c3F)c3ccccc23)C(=O)N[C@H]1Cc1ccccc1,0,-2,2,9,49*
Cn1c(=O)c(C(=O)COC(=O)c2cc(-c3ccco3)nc3ccccc23)c(N)n(CC2CC2)c1=O,21*,4,10,-2,57*
COc1ccc(OC)c(/C=N/NC(=O)CNC(=O)c2ccc(S(=O)(=O)N3CCOCC3)cc2)c1,-3,-5,-1,-13,-11
COc1ccc(NC(=O)Cn2ncc(Cl)c(Cl)c2=O)cc1S(=O)(=O)N1CCOCC1,5,-3,9,4,50*
CCN=C1NN=C(c2cc(C)n(Cc3ccco3)c2C)CS1,11,0,-4,-4,48*
CC(=O)NC1=C(Nc2ccc(N(C)C)cc2)C(=O)c2ccccc2C1=O,6,3,41*,37*,-77
COc1cc2c(cc1OC)C(C)N(C(=O)c1cc3c(C)cc(C)cc3[nH]1)CC2 (stereo not given),7,7,0,9,10
COc1ccc(Cl)cc1NC(=S)N(CCN1CCOCC1)C1CCN(C(C)=O)CC1,2,-2,-2,-24,-2
CC(C)CNC(=O)COC(=O)c1c2c(nc3ccccc13)/C(=C/c1cccs1)CC2,6,1,3,-6,13
CCn1c(SCC(=O)NCc2ccccc2)nc2c(c1=O)SC(C)C2 (stereo not given),2,2,-5,-7,-1
COc1n[nH]c(C(=O)NCc2ccccc2)c1[N+](=O)[O-],-2,-2,7,1,0
COc1ccc(Cl)cc1NC(=O)c1[nH]c(C)c(C(C)=O)c1C,17*,2,-6,1,33
CCc1sc(N(C(=O)Cc2ccccc2)c2cccc(F)c2)nc1-c1ccc(C)cc1,-4,-1,0,4,-1
O=C(CSc1nnc(-c2ccc(Cl)cc2)n1Cc1ccco1)c1cccs1,4,1,10,-21,47*
CCSc1nnc(NC(=O)C2Cc3ccccc3CN2S(=O)(=O)CC)s1 (stereo not given),5,1,-5,4,49*
CCNc1nc(NCC)nc(OCC(=O)O)n1,-4,0,10,8,-3
COC(=O)c1ccccc1NC(=O)CN1C(=O)C2CCCN2c2ncc(Cl)cc21 (stereo not given),13,-1,4,3,50*
